Measured values as given in ChEMBL document CHEMBL1121917, “Structure--activity relationships in a broad-spectrum anthelmintic series. Acid chloride phenylhydrazones. 1. Aryl substitutions and chloride variations” (1981).

Tests used:
Ovis aries [1] = assay: Percent reduction in Haemonchus eggs per gram, after treatment with 250 mg/kg dose of compound perorally in sheep; format: functional, Egg; details: route oral
How it was run: (§1)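 Naturally parasitized lambs were dosed orally at the stated mg/kg. Dosing was either as a suspension of finely ground compound by stomach tube, or as ground compound weighed into gelatin capsules and given by balling gun. Activity was scored by the clinical test method: the decrease in posttreatment helminth eggs per gram.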

Ovis aries [2] = assay: Percent reduction in Nematodirus eggs per gram, after treatment with 450 mg/kg dose of compound perorally in sheep; format: functional, Egg; details: route oral; how it was run: as §1
Ovis aries [3] = assay: Percent reduction in Ostertagia eggs per gram, after treatment with 325 mg/kg dose of compound perorally in sheep; format: functional, Egg; details: route oral
How it was run: (§2)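 Naturally parasitized lambs, dosed orally either with a suspension by stomach tube or with finely ground compound in gelatin capsules by balling gun. Activity was scored by the clinical test method, meaning a significant fall in helminth egg counts after treatment.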

Ovis aries [4] = assay: Percent reduction in Trichuris eggs per gram, after treatment with 325 mg/kg dose of compound perorally in sheep; format: functional, Egg; details: route oral
Mus musculus [5] = species on record: Mus musculus; assay: Percent clearance of Nematospiroides dubius from mouse after oral treatment of 1.87 mg/mouse/day; format: functional
How it was run: (§3)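 Mice naturally carrying Syphacia obvelata were experimentally infected with Nematospiroides dubius and Hymenolepis nana, then grouped after a 2-week prepatency. Finely ground compound was suspended in aqueous 0.10% carboxymethylcellulose, 0.04% polysorbate 80 and 0.0042% polyparaben, and 0.1 mL was given orally by cannula once daily for 4 days to five mice. Necropsy followed 2 days later, scoring presence or absence of each parasite. Control clearance was subtracted from the treated clearance.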

Canis familiaris [6] = species on record: Canis familiaris; assay: Percent reduction in Ancylostoma eggs per gram, after oral treatment of 175 mg/dog dose of compound in a single treatment; format: functional, Canis lupus familiaris, Egg
How it was run: (§4)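 Dogs naturally infected with Toxascaris leonina were experimentally infected with mixed Ancylostoma caninum and Uncinaria stenocephala larvae. Finely ground compound was given orally in gelatin capsules. Fecal egg counts were taken three times before and three times after treatment, and activity was taken as the fall in egg counts.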

Ovis aries [7] = assay: Percent reduction in Trichostrongylus eggs per gram, after treatment with 250 mg/kg dose of compound perorally in sheep; format: functional, Egg; details: route oral
Ovis aries [8] = assay: Percent reduction in Oesophagostomum eggs per gram, after treatment with 450 mg/kg dose of compound perorally in sheep; format: functional, Egg; details: route oral; how it was run: as §1
Ovis aries [9] = assay: Percent reduction in Trichostrongylus eggs per gram, after treatment with 450 mg/kg dose of compound perorally in sheep; format: functional, Egg; details: route oral; how it was run: as §2
Ovis aries [10] = assay: Percent reduction in Trichuris eggs per gram, after treatment with 400 mg/kg dose of compound perorally in sheep; format: functional, Egg; details: route oral; how it was run: as §2
Ovis aries [11] = assay: Percent reduction in Moniezia eggs per gram, after treatment with 400 mg/kg dose of compound perorally in sheep; format: functional, Egg; details: route oral; how it was run: as §1
Ovis aries [12] = assay: Percent reduction in Ostertagia eggs per gram, after treatment with 450 mg/kg dose of compound perorally in sheep; format: functional, Egg; details: route oral; how it was run: as §2
Ovis aries [13] = assay: Percent reduction in Trichostrongylus eggs per gram, after treatment with 325 mg/kg dose of compound perorally in sheep; format: functional, Egg; details: route oral
Ovis aries [14] = assay: Percent reduction in Strongyloides eggs per gram, after treatment with 450 mg/kg dose of compound perorally in sheep; format: functional, Egg; details: route oral; how it was run: as §2
Ovis aries [15] = assay: Percent reduction in Strongyloides eggs per gram, after treatment with 325 mg/kg dose of compound perorally in sheep; format: functional, Egg; details: route oral; how it was run: as §2
Ovis aries [16] = assay: Percent reduction in Haemonchus eggs per gram, after treatment with 400 mg/kg dose of compound perorally in sheep; format: functional, Egg; details: route oral; how it was run: as §1
Canis familiaris [17] = species on record: Canis familiaris; assay: Percent reduction in Toxascaris eggs per gram, after treatment with 200 mg/dog dose of compound in a single treatment; format: functional, Canis lupus familiaris, Egg
How it was run: (§5)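 Dogs naturally infected with Toxascaris leonina were experimentally infected with mixed Ancylostoma caninum and Uncinaria stenocephala larvae. Finely ground compound was given orally in gelatin capsules. Three egg count determinations were made before and three after treatment in each experiment.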

Ovis aries [18] = assay: Percent reduction in Ostertagia eggs per gram, after treatment with 250 mg/kg dose of compound perorally in sheep; format: functional, Egg; details: route oral; how it was run: as §2
Ovis aries [19] = assay: Percent reduction in Oesophagostomum eggs per gram, after treatment with 250 mg/kg dose of compound perorally in sheep; format: functional, Egg; details: route oral; how it was run: as §1
Canis familiaris [20] = species on record: Canis familiaris; assay: Percent reduction in Ancylostoma eggs per gram, after treatment with 200 mg/dog dose of compound in a single treatment; format: functional, Canis lupus familiaris, Egg; how it was run: as §4
Ovis aries [21] = assay: Percent reduction in Trichuris eggs per gram, after treatment with 250 mg/kg dose of compound perorally in sheep; format: functional, Egg; details: route oral; how it was run: as §2
Ovis aries [22] = assay: Percent reduction in Strongyloides eggs per gram, after treatment with 250 mg/kg dose of compound perorally in sheep; format: functional, Egg; details: route oral; how it was run: as §2
Ovis aries [23] = assay: Percent reduction in Cooperia eggs per gram, after treatment with 400 mg/kg dose of compound perorally in sheep; format: functional, Egg; details: route oral
How it was run: (§6)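 Naturally parasitized lambs received compound orally, either as the aqueous suspension by stomach tube or as finely ground powder in gelatin capsules by balling gun. Activity was judged by the clinical test method, as a significant decrease in posttreatment helminth egg counts.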

Ovis aries [24] = assay: Percent reduction in Trichostrongylus eggs per gram, after treatment with 400 mg/kg dose of compound perorally in sheep; format: functional, Egg; details: route oral; how it was run: as §2
Ovis aries [25] = assay: Percent reduction in Trichuris eggs per gram, after treatment with 450 mg/kg dose of compound perorally in sheep; format: functional, Egg; details: route oral; how it was run: as §2
Canis familiaris [26] = species on record: Canis familiaris; assay: Percent reduction in Uncinaria eggs per gram, after treatment with 200 mg/dog dose of compound in a single treatment; format: functional, Canis lupus familiaris, Egg; how it was run: as §5
Ovis aries [27] = assay: Percent reduction in Nematodirus eggs per gram, after treatment with 250 mg/kg dose of compound perorally in sheep; format: functional, Egg; details: route oral; how it was run: as §1
Mus musculus [28] = species on record: Mus musculus; assay: Percent clearance of Syphacaia obvelata from mouse after oral treatment of 1.87 mg/mouse/day; format: functional; how it was run: as §3
Canis familiaris [29] = species on record: Canis familiaris; assay: Percent reduction in Uncinaria eggs per gram, after oral treatment of 175 mg/dog dose of compound in a single treatment; format: functional, Canis lupus familiaris, Egg
Ovis aries [30] = assay: Percent reduction in Ostertagia eggs per gram, after treatment with 400 mg/kg dose of compound perorally in sheep; format: functional, Egg; details: route oral; how it was run: as §2
Ovis aries [31] = assay: Percent reduction in Haemonchus eggs per gram, after treatment with 450 mg/kg dose of compound perorally in sheep; format: functional, Egg; details: route oral; how it was run: as §1
Ovis aries [32] = assay: Percent reduction in Haemonchus eggs per gram, after treatment with 325 mg/kg dose of compound perorally in sheep; format: functional, Egg; details: route oral; how it was run: as §1
Ovis aries [33] = assay: Percent reduction in Oesophagostomum eggs per gram, after treatment with 100 mg/kg dose of compound perorally in sheep; format: functional, Egg; details: route oral; how it was run: as §1
Ovis aries [34] = assay: Percent reduction in Haemonchus eggs per gram, after treatment of 100 mg/kg dose of compound perorally in sheep; format: functional, Egg; details: route oral; how it was run: as §6
Ovis aries [35] = assay: Percent reduction in Trichuris eggs per gram, after treatment with 100 mg/kg dose of compound perorally in sheep; format: functional, Egg; details: route oral; how it was run: as §2
Ovis aries [36] = assay: Percent reduction in Cooperia eggs per gram, after treatment with 100 mg/kg dose of compound perorally in sheep; format: functional, Egg; details: route oral; how it was run: as §6
Ovis aries [37] = assay: Percent reduction in Trichostrongylus eggs per gram, after treatment with 100 mg/kg dose of compound perorally in sheep; format: functional, Egg; details: route oral; how it was run: as §2
Ovis aries [38] = assay: Percent reduction in Ostertagia eggs per gram, after treatment with 100 mg/kg dose of compound perorally in sheep; format: functional, Egg; details: route oral; how it was run: as §1
Ovis aries [39] = assay: Percent reduction in Strongyloides eggs per gram, after treatment with 100 mg/kg dose of compound perorally in sheep; format: functional, Egg; details: route oral; how it was run: as §2
Canis familiaris [40] = species on record: Canis familiaris; assay: Percent reduction in Uncinaria eggs per gram, after oral treatment of 100 mg/dog dose of compound in a single treatment; format: functional, Canis lupus familiaris, Egg; how it was run: as §5
Canis familiaris [41] = species on record: Canis familiaris; assay: Percent reduction in Toxascaris eggs per gram, after oral treatment of 100 mg/dog dose of compound in a single treatment; format: functional, Canis lupus familiaris, Egg; how it was run: as §5
Canis familiaris [42] = species on record: Canis familiaris; assay: Percent reduction in Toxascaris eggs per gram, after oral treatment of 200 mg/dog dose of compound in a single treatment; format: functional, Canis lupus familiaris, Egg; how it was run: as §5
Canis familiaris [43] = species on record: Canis familiaris; assay: Percent reduction in Uncinaria eggs per gram, after oral treatment of 200 mg/dog dose of compound in a single treatment; format: functional, Canis lupus familiaris, Egg; how it was run: as §5

`Cl/C(=N\Nc1c(Cl)cc(Cl)cc1Cl)c1ccccc1` was tested, and the Reduction (Ovis aries [1]) was 98%, the Reduction (Ovis aries [2]) was 63% and the Reduction (Ovis aries [3]) was 98%. For the same compound, the Reduction (Ovis aries [4]) was 0%, the Parasite_Clearance (Mus musculus [5]) was 80% and the Reduction (Canis familiaris [6]) was 31%. The Reduction (Ovis aries [7]) was 98%, the Reduction (Ovis aries [8]) was 0% and the Reduction (Ovis aries [9]) was 100%. The Reduction (Ovis aries [10]) was 14%, the Reduction (Ovis aries [11]) was 100% and the Reduction (Ovis aries [12]) was 100%. The Reduction (Ovis aries [13]) was 33%, the Reduction (Ovis aries [14]) was 100% and the Reduction (Ovis aries [15]) was 79%. The Reduction (Ovis aries [16]) was 85%, the Reduction (Canis familiaris [17]) was 67% and the Reduction (Ovis aries [18]) was 100%. For the same compound, the Reduction (Ovis aries [19]) was 95%, the Reduction (Canis familiaris [20]) was 87% and the Reduction (Ovis aries [21]) was 63%. For the same compound, the Reduction (Ovis aries [22]) was 95%, the Reduction (Ovis aries [23]) was 100% and the Reduction (Ovis aries [24]) was 77%. It also gave a Reduction (Ovis aries [25]) of 29%, a Reduction (Canis familiaris [26]) of 59% and a Reduction (Ovis aries [27]) of 82%. The Parasite_Clearance (Mus musculus [28]) was 20%, the Reduction (Canis familiaris [29]) was 26% and the Reduction (Ovis aries [30]) was 100%. It also gave a Reduction (Ovis aries [31]) of 94% and a Reduction (Ovis aries [32]) of 99%.

For `Cl/C(=N\Nc1ccc(Cl)c(Cl)c1Cl)c1ccccc1`, the Reduction (Ovis aries [33]) was 0%, the Reduction (Ovis aries [34]) was 0% and the Reduction (Ovis aries [35]) was 0%. For the same compound, the Reduction (Ovis aries [36]) was 89%, the Reduction (Ovis aries [37]) was 0% and the Reduction (Ovis aries [38]) was 0%. The Reduction (Ovis aries [39]) was 95%.

For `Cl/C(=N\Nc1ccccc1)c1ccc(I)cc1`, the Reduction (Canis familiaris [40]) was 41%, the Parasite_Clearance (Mus musculus [5]) was 80% and the Reduction (Canis familiaris [41]) was 0%. For the same compound, the Reduction (Canis familiaris [42]) was 100%, the Reduction (Canis familiaris [43]) was 63% and the Parasite_Clearance (Mus musculus [28]) was 100%.
